Most compounds without a hit are left out; they make up all but 3.5% or so of the library.
MrgX1 PAM: allosterically activates human MrgX1 receptor signaling; AID 588675; 0.63% of 310,000 active; MrgX1-HEK293, Fluo-4 calcium flux, FDSS; hits give high values; Q96LB2; B-score at 10 µM;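 active = plate-corrected calcium response at least 3 library SD above typical, normal starting fluorescence, not activating the receptor alone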;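 also: compound read alongside a low EC10 to EC30 dose of BAM8-22 agonist; peak minus trough fluorescence over baseline measured at the second addition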
Target sequence (Q96LB2 whole entry, looked up): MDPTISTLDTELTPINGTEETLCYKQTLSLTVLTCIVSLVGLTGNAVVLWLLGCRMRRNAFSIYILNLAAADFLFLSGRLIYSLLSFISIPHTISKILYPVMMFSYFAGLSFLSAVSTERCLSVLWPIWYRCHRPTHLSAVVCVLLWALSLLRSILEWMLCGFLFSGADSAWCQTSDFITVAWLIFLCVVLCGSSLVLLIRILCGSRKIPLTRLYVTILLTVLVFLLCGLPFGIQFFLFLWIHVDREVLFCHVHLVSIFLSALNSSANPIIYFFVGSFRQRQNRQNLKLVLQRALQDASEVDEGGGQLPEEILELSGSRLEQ
MrgX1 antagonist: antagonists of human MrgX1 receptor. MRGX1-HEK293 calcium flux, Fluo-4, BAM8-22 antagonism; hits give low values. Q96LB2. B-score at 10 µM. 1.3% of 310,000 active;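 active = calcium-response B-score plate-corrected more than 3 library SD below zero, starting fluorescence within 5 deviations, no agonist response on first addition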;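 also: peak minus trough fluorescence over baseline after final BAM8-22 challenge near maximal dose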
RGS4 block: inhibitors of human RGS4. P49798. HEK293 M3R/RGS4 inducible, Fluo-4 calcium flux; hits give high values; triggered by carbachol at its EC20. B-score at 10 µM. 0.45% of 310,000 active. AID 463165;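 active = B-score, a plate-corrected calcium signal, over three deviations above library mean, with baseline fluorescence within five deviations of library mean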;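 also: RGS4 expression induced by doxycycline in cells with stable M3 receptor; B-score is computed from the integrated fluorescence ratio over baseline after carbachol; higher B-score means a larger calcium signal and so more RGS4 inhibition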
Target sequence (P49798 whole entry, looked up): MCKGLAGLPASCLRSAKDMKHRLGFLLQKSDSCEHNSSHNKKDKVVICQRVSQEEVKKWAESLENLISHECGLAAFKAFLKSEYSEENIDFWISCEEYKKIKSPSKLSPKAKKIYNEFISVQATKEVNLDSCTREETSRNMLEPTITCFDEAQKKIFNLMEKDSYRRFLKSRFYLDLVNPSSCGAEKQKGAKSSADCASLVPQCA
MrgX1 ag: human MrgX1 receptor agonism, primary screen; Q96LB2; MrgX1-HEK293 cells, Fluo-4 calcium fluorescence, agonist mode; hits give high values; B-score at 10 µM; 0.44% of 310,000 active; AID 588627;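 active = calcium response B-score plate-corrected fluorescence ratio at least 3 library SD, with starting fluorescence B-score inside 5 SD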
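Test system: HEK293 cells stably expressing human MrgX1 receptor; Input: fifteen thousand cells per well; Dosing: compound delivered in addition one of three; Schedule: overnight seeding, then 1 h dark dye loading; Technique: Fluo-4 NW calcium fluorescence; Measure: B-scored fluorescence response ratio; Controls: positive and negative controls per plate.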
RGS4 act: potentiators or activators of RGS4; AID 463111; 0.92% of 310,000 active; HEK293 M3R/inducible RGS4, carbachol calcium flux Fluo4; hits give low values; B-score at 10 µM;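 active = B-score of the integrated calcium signal more than 4 SD below the library mean, with starting fluorescence not abnormally high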;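 also: negative B-score means reduced calcium response which marks RGS4 activation or potentiation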
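System – HEK293 FlpIn-TREx cells, stable M3R, doxycycline-inducible RGS4 · Reagent – ECmax carbachol challenge · Times – compound preincubation 20 min at room temperature before agonist · Technique – Fluo4 fluorescence kinetic imaging of calcium · Measure – B score of integrated Fluo4 ratio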
MrgX1 ag reconf: human MrgX1 agonism, re-confirmation screen; activation, % at 10 µM; MrgX1-HEK293, Fluo-4 calcium fluorescence, FDSS; 78% of 600 active; shares compounds with MrgX1 ag;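 active = calcium signal rise, corrected for plate position, at least 3 library SD high, with starting brightness within 5 such deviations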
HEK293 Ca flux: counter-screen for MrgX1 antagonists: effect in parental HEK293 cells. fluorescence ratio F(max-min)/F0 at 10 µM. 2% of 4,000 active. shares compounds with MrgX1 antagonist. Fluo-4 calcium fluorescence, FDSS;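 active = duplicate-averaged calcium fluorescence ratio at least three times the standard deviation of buffer wells, a nonspecific response in parental cells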
HEK293 Ca counter: counter-screen for MrgX1 allosteric activators: effect in parental HEK293 cells. shares compounds with MrgX1 antagonist. 0.4% of 4,000 active. fluorescence ratio F(max-min)/F0 at 10 µM. parental HEK293 calcium flux, Fluo-4 fluorescence ratio; hits give high values. AID 624114;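 active = calcium fluorescence ratio, averaged over duplicates, at least 3 SD of the buffer-well ratio, meaning a nonspecific response in receptor-free cells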;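 also: untransfected parental HEK293 lacking MrgX1 used as counterscreen for MrgX1 allosteric activators; fluorescence change taken during the second addition on a kinetic imager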
HEK293 Ca cntr2: activity in parental HEK293 cells lacking MrgX1 receptor; shares compounds with MrgX1 antagonist; Fluo-4 calcium fluorescence (FDSS); hits give high values; fluorescence ratio F(max-min)/F0 at 10 µM; 8.7% of 4,000 active; AID 624115;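 active = calcium fluorescence ratio at least three times the spread of buffer wells, meaning a non-specific response in parental cells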
* = called active by the depositor; i = inactive; · = not tested or not shown.

SMILES	MrgX1 PAM	MrgX1 antagonist	RGS4 block	MrgX1 ag	RGS4 act	MrgX1 ag reconf	HEK293 Ca flux	HEK293 Ca counter	HEK293 Ca cntr2
O=C1NC(Nc2ccccn2)(C(F)(F)F)C(=O)N1c1ccc(F)cc1 (stereo not drawn)	i	i	i	32*	i	207%*	i	i	54*
COC(=O)CC1=C(C(=O)OC)[C@@H](c2ccccc2[N+](=O)[O-])C(C#N)=C(N)O1	i	i	i	i	i	·	·	·	·
CCOc1ccccc1NC(=O)COC(=O)C1CC(=O)N(c2c(C)cccc2C)C1 (stereo not drawn)	i	i	i	28*	i	i	i	i	i
COc1ccc(CCNC(=O)CSc2nc3ccccc3o2)cc1	i	i	i	i	i	·	·	·	·
Cc1oc2cc(O)ccc2c(=O)c1-c1nncn1-c1ccccc1	i	i	i	30*	i	i	i	i	i
CCN(CC)CCC(=O)N1c2ccccc2Sc2ccc(Cl)cc21	i	i	i	i	i	·	·	·	·
COc1ccc(-c2csc(NC(=O)CN3C(=O)C4CCCCC4C3=O)n2)cc1OC (stereo not drawn)	i	i	i	30*	i	i	i	i	i
COc1cc(/C=C/C(=O)CC(=O)/C=C/c2ccc(O)c(OC)c2)ccc1O	i	i	i	143*	i	i	0.033*	i	212*
CC(C)CC(C(=O)Nc1ccccc1)N1C(=O)C2C3C=CC(C3)C2C1=O (stereo not drawn)	i	i	i	i	i	·	·	·	·
COc1cc(CCCN2CCNC[C@@H]2Cc2ccccc2)cc(OC)c1OC	i	i	i	i	i	·	·	·	·
CCc1cc(=S)n2c([nH]c3ccccc32)c1C#N	i	i	i	43*	i	284%*	i	i	93*
COCCNC(=S)NNc1cccc(C(=O)O)c1	i	i	i	i	i	·	·	·	·
O=C(Nc1ccncc1)c1ccc(-c2ccccc2)cc1	i	i	i	i	i	·	·	·	·
CCOc1ccc(CSC(=N)N)cc1Cl	i	i	i	33*	i	179%*	i	i	i
O=C(NNC(=S)Nc1ccccc1)c1cccs1	i	i	i	i	i	·	·	·	·
COc1ccc(NC(=O)c2ccccc2-c2ccccc2)c(C)c1	i	i	i	i	i	·	·	·	·
COc1cc(/C=C2\SC(=Nc3ccccc3)NC2=O)cc(Cl)c1O	i	i	i	84*	i	i	0.39*	i	139*
CC(C)OC(=O)CN1C(=O)S/C(=C/c2ccc(N3CCCCC3)o2)C1=O	i	i	i	64*	i	i	0.079*	i	i
CCN(CCCNC(=O)Cn1ncc2c([nH]c3ccc(C)cc32)c1=O)Cc1ccccc1	i	i	i	i	i	·	·	·	·
COc1cc(C(=O)Nc2ccc3c(c2)CCCN3C(=O)c2ccco2)c([N+](=O)[O-])cc1OC	i	i	i	i	i	·	·	·	·
Cn1c(CC(=O)Nc2ccc(Cl)c(Cl)c2)nnc1SCC(=O)NCc1ccccc1	i	i	i	i	i	·	·	·	·
CCOC(=O)/C(=N\O)C1=NC(C)(C)Cc2ccccc21	i	i	i	i	i	·	·	·	·
CC1CCC(C(=O)c2c(O)c3ccccc3oc2=O)CC1 (stereo not drawn)	i	i	i	69*	i	282%*	i	i	84*
NS(=O)(=O)c1ccc(CCNC(=O)COC(=O)Cc2c(F)cccc2Cl)cc1	i	i	i	i	i	·	·	·	·
CC(OC(=O)CCCN=C1NS(=O)(=O)c2ccccc21)C(=O)Nc1ccccc1F (stereo not drawn)	i	i	i	i	i	·	·	·	·
SMILES	MrgX1 PAM	MrgX1 antagonist	RGS4 block	MrgX1 ag	RGS4 act	MrgX1 ag reconf	HEK293 Ca flux	HEK293 Ca counter	HEK293 Ca cntr2
CC1CN(c2cc(-c3ccccc3)c3ccccc3n2)CC(C)O1 (stereo not drawn)	i	i	i	i	i	·	·	·	·
CCS(=O)(=O)c1nnnn1-c1ccccc1S(C)(=O)=O	i	i	i	27*	i	105%*	i	i	i
COc1ccc(-c2csc(NC(=O)CSCc3c(C)noc3C)n2)cc1OC	i	i	i	44*	i	i	i	i	i
O=C(NC(=S)NNC(=O)c1ccco1)c1ccc(Br)cc1	i	i	i	135*	i	543%*	i	i	98*
O=C(NC(=S)NNC(=O)c1cccs1)c1ccccc1	i	i	i	132*	i	547%*	i	i	107*
Cc1ccc(-c2cc(C(=O)Nc3ccc(S(=O)(=O)Nc4ncccn4)cc3)[nH]n2)c(O)c1C	i	i	i	i	i	·	·	·	·
Cc1cc(OCC(=O)NCCN2CCOCC2)c2c(C)c(C)c(=O)oc2c1	i	i	i	i	i	·	·	·	·
N#CSCC(=O)c1cccc2ccccc12	i	i	·	27*	·	230%*	i	i	i
Cc1cc(N2CCOCC2)nc(NCc2ccccc2)n1	i	i	i	66*	i	294%*	i	i	i
Cc1cccc(C(=O)NC(=S)NNC(=O)c2cccs2)c1	i	i	i	173*	i	647%*	i	i	140*
Cc1nc(Nc2ccc(S(N)(=O)=O)cc2)sc1C(=O)Nc1ccccc1	i	i	i	32*	i	227%*	i	i	i
Oc1c(C=NCc2ccc(F)cc2)[nH]c2ccc(Br)c(Cl)c12	i	i	5.7*	27*	i	332%*	i	i	71*
O=C(NNC(=S)NC(=O)c1ccco1)c1ccc(F)cc1	i	i	i	69*	i	201%*	i	i	47*
CC1CCCCN1S(=O)(=O)c1ccc(C(=O)Nc2nnc(-c3ccccc3Cl)o2)cc1 (stereo not drawn)	i	i	i	41*	i	323%*	i	i	63*
O=C(CCc1ccccc1)Nc1cc(C(=O)O)cc(C(=O)O)c1	i	i	i	i	i	·	·	·	·
CCCCCCCOC(=O)C1=C(C)Nc2ncnn2C1c1cccs1 (stereo not drawn)	i	i	i	i	i	·	·	·	·
CC(C)(C)c1ccc(OCC(=O)NNC(=O)CCc2ccccc2)cc1	i	i	i	i	i	·	·	·	·
Cc1cc(NC(=O)Cc2ccccc2[N+](=O)[O-])no1	i	i	i	i	i	·	·	·	·

Compound activity (PubChem)
